Laboratory results as given in ChEMBL document CHEMBL4270526, “A novel NAE/UAE dual inhibitor LP0040 blocks neddylation and ubiquitination leading to growth inhibition and apoptosis of cancer cells” (Eur J Med Chem, 2018).
Activity calls are given as the source filed them. No cut-off for these calls is given here.

System: A549
Experiment: Antiproliferative activity against human A549 cells after 48 hrs by CCK8 assay
Type: functional, cell-based
Conditions: A549, 48 h
Summary of the method: (§1)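 Cells seeded at 6 × 10^3 cells/well and left 12 h at 37 °C, 5% CO2. Medium then replaced with serial compound dilutions, bortezomib as positive control. After 48 h, CCK-8 added for 4 h and absorbance read at 450 nm. Three repeats; IC50 from normalized nonlinear regression of inhibition curves.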

Compound | IC50 [µM]
O=c1cc(C#CC2(O)CCCCC2)c2ccc(N3CCC(NCCc4ccccc4)CC3)cc2o1 | 2.48
O=c1cc(C#Cc2cccnc2)c2ccc(N3CCC(NCCc4ccccc4)CC3)cc2o1 | 3.35
O=c1cc(-c2cnc(O)nc2O)c2ccc(N3CCC(NCCc4ccccc4)CC3)cc2o1 | > 30
Cc1ccc(-c2cc(=O)oc3cc(N4CCC(NCCc5ccccc5)CC4)ccc23)cc1C | 3.77

Next, values leading:

IC50 [µM] | Compound
3.83 | O=c1cc(-c2ccc(Oc3ccccc3)cc2)c2ccc(N3CCC(NCCc4ccccc4)CC3)cc2o1
2.99 | O=c1cc(C#CC2CCCCC2)c2ccc(N3CCC(NCCc4ccccc4)CC3)cc2o1
3.1 | O=c1cc(C#Cc2cccc(Cl)c2)c2ccc(N3CCC(NCCc4ccccc4)CC3)cc2o1
> 30 | O=c1cc(-c2c[nH]nn2)c2ccc(N3CCC(NCCc4ccccc4)CC3)cc2o1
5.55 | Clc1ccc(CCNC2CCN(Cc3ccccc3)CC2)c(Cl)c1
3.09 | Cc1cc(-c2cc(=O)oc3cc(N4CCC(NCCc5ccccc5)CC4)ccc23)ccc1C(F)(F)F

System: AGS
Experiment: Antiproliferative activity against human AGS cells after 48 hrs by CCK8 assay
Type: functional, cell-based
Conditions: not given
Summary of the method: as §1

Compound | IC50 [µM]
O=c1cc(C#CC2(O)CCCCC2)c2ccc(N3CCC(NCCc4ccccc4)CC3)cc2o1 | 1.71
O=c1cc(C#Cc2cccnc2)c2ccc(N3CCC(NCCc4ccccc4)CC3)cc2o1 | 1.66
O=c1cc(-c2cnc(O)nc2O)c2ccc(N3CCC(NCCc4ccccc4)CC3)cc2o1 | > 30
Cc1ccc(-c2cc(=O)oc3cc(N4CCC(NCCc5ccccc5)CC4)ccc23)cc1C | 1.89

Now from value to compound:

IC50 [µM] | Compound
1.26 | O=c1cc(-c2ccc(Oc3ccccc3)cc2)c2ccc(N3CCC(NCCc4ccccc4)CC3)cc2o1
1.13 | O=c1cc(C#CC2CCCCC2)c2ccc(N3CCC(NCCc4ccccc4)CC3)cc2o1
1.42 | O=c1cc(C#Cc2cccc(Cl)c2)c2ccc(N3CCC(NCCc4ccccc4)CC3)cc2o1
> 30 | O=c1cc(-c2c[nH]nn2)c2ccc(N3CCC(NCCc4ccccc4)CC3)cc2o1
9.92 | Clc1ccc(CCNC2CCN(Cc3ccccc3)CC2)c(Cl)c1
1.39 | Cc1cc(-c2cc(=O)oc3cc(N4CCC(NCCc5ccccc5)CC4)ccc23)ccc1C(F)(F)F

System: K562
Experiment: Antiproliferative activity against human K562 cells after 48 hrs by CCK8 assay
Type: functional, cell-based
Conditions: K562, 48 h
Summary of the method: as §1

Compound | IC50 [µM]
O=c1cc(C#CC2(O)CCCCC2)c2ccc(N3CCC(NCCc4ccccc4)CC3)cc2o1 | 2.63
O=c1cc(C#Cc2cccnc2)c2ccc(N3CCC(NCCc4ccccc4)CC3)cc2o1 | 3.3
O=c1cc(-c2cnc(O)nc2O)c2ccc(N3CCC(NCCc4ccccc4)CC3)cc2o1 | > 30
Cc1ccc(-c2cc(=O)oc3cc(N4CCC(NCCc5ccccc5)CC4)ccc23)cc1C | 3.26

The next lines start with the values.

IC50 [µM] | Compound
1.53 | O=c1cc(-c2ccc(Oc3ccccc3)cc2)c2ccc(N3CCC(NCCc4ccccc4)CC3)cc2o1
1.17 | O=c1cc(C#CC2CCCCC2)c2ccc(N3CCC(NCCc4ccccc4)CC3)cc2o1
1.32 | O=c1cc(C#Cc2cccc(Cl)c2)c2ccc(N3CCC(NCCc4ccccc4)CC3)cc2o1
> 30 | O=c1cc(-c2c[nH]nn2)c2ccc(N3CCC(NCCc4ccccc4)CC3)cc2o1
5.51 | Clc1ccc(CCNC2CCN(Cc3ccccc3)CC2)c(Cl)c1
3.29 | Cc1cc(-c2cc(=O)oc3cc(N4CCC(NCCc5ccccc5)CC4)ccc23)ccc1C(F)(F)F

System: HCT-116
Experiment: Antiproliferative activity against human HCT116 cells after 48 hrs by CCK8 assay
Type: functional, cell-based
Conditions: HCT-116, 48 h
Summary of the method: as §1

Compound | IC50 [µM]
O=c1cc(C#CC2(O)CCCCC2)c2ccc(N3CCC(NCCc4ccccc4)CC3)cc2o1 | 2.79
O=c1cc(C#Cc2cccnc2)c2ccc(N3CCC(NCCc4ccccc4)CC3)cc2o1 | 2.69
O=c1cc(-c2cnc(O)nc2O)c2ccc(N3CCC(NCCc4ccccc4)CC3)cc2o1 | > 30
Cc1ccc(-c2cc(=O)oc3cc(N4CCC(NCCc5ccccc5)CC4)ccc23)cc1C | 5.82

The next lines start with the values.

IC50 [µM] | Compound
6.11 | O=c1cc(-c2ccc(Oc3ccccc3)cc2)c2ccc(N3CCC(NCCc4ccccc4)CC3)cc2o1
2.81 | O=c1cc(C#CC2CCCCC2)c2ccc(N3CCC(NCCc4ccccc4)CC3)cc2o1
4.27 | O=c1cc(C#Cc2cccc(Cl)c2)c2ccc(N3CCC(NCCc4ccccc4)CC3)cc2o1
> 30 | O=c1cc(-c2c[nH]nn2)c2ccc(N3CCC(NCCc4ccccc4)CC3)cc2o1
10.6 | Clc1ccc(CCNC2CCN(Cc3ccccc3)CC2)c(Cl)c1
6 | Cc1cc(-c2cc(=O)oc3cc(N4CCC(NCCc5ccccc5)CC4)ccc23)ccc1C(F)(F)F

System: BXPC-3
Experiment: Antiproliferative activity against human BxPC3 cells after 48 hrs by CCK8 assay
Type: functional, cell-based
Conditions: BXPC-3, 48 h
Summary of the method: as §1

Compound | IC50 [µM]
O=c1cc(C#CC2(O)CCCCC2)c2ccc(N3CCC(NCCc4ccccc4)CC3)cc2o1 | 2.01
O=c1cc(C#Cc2cccnc2)c2ccc(N3CCC(NCCc4ccccc4)CC3)cc2o1 | 4.33
O=c1cc(-c2cnc(O)nc2O)c2ccc(N3CCC(NCCc4ccccc4)CC3)cc2o1 | > 30
Cc1ccc(-c2cc(=O)oc3cc(N4CCC(NCCc5ccccc5)CC4)ccc23)cc1C | 8.44

More lines, now with the values ahead:

IC50 [µM] | Compound
2.82 | O=c1cc(-c2ccc(Oc3ccccc3)cc2)c2ccc(N3CCC(NCCc4ccccc4)CC3)cc2o1
4.08 | O=c1cc(C#CC2CCCCC2)c2ccc(N3CCC(NCCc4ccccc4)CC3)cc2o1
1.33 | O=c1cc(C#Cc2cccc(Cl)c2)c2ccc(N3CCC(NCCc4ccccc4)CC3)cc2o1
> 30 | O=c1cc(-c2c[nH]nn2)c2ccc(N3CCC(NCCc4ccccc4)CC3)cc2o1
12.4 | Clc1ccc(CCNC2CCN(Cc3ccccc3)CC2)c(Cl)c1
7.67 | Cc1cc(-c2cc(=O)oc3cc(N4CCC(NCCc5ccccc5)CC4)ccc23)ccc1C(F)(F)F

System: SK-OV-3
Experiment: Antiproliferative activity against human SKOV3 cells after 48 hrs by CCK8 assay
Type: functional, cell-based
Conditions: SK-OV-3, 48 h
Summary of the method: as §1

Compound | IC50 [µM]
O=c1cc(C#CC2(O)CCCCC2)c2ccc(N3CCC(NCCc4ccccc4)CC3)cc2o1 | 4.35
O=c1cc(C#Cc2cccnc2)c2ccc(N3CCC(NCCc4ccccc4)CC3)cc2o1 | 7.7
O=c1cc(-c2cnc(O)nc2O)c2ccc(N3CCC(NCCc4ccccc4)CC3)cc2o1 | > 30
Cc1ccc(-c2cc(=O)oc3cc(N4CCC(NCCc5ccccc5)CC4)ccc23)cc1C | 6.42

More lines, now with the values ahead:

IC50 [µM] | Compound
3.22 | O=c1cc(-c2ccc(Oc3ccccc3)cc2)c2ccc(N3CCC(NCCc4ccccc4)CC3)cc2o1
4.17 | O=c1cc(C#CC2CCCCC2)c2ccc(N3CCC(NCCc4ccccc4)CC3)cc2o1
7.5 | O=c1cc(C#Cc2cccc(Cl)c2)c2ccc(N3CCC(NCCc4ccccc4)CC3)cc2o1
> 30 | O=c1cc(-c2c[nH]nn2)c2ccc(N3CCC(NCCc4ccccc4)CC3)cc2o1
9.26 | Clc1ccc(CCNC2CCN(Cc3ccccc3)CC2)c(Cl)c1
5.94 | Cc1cc(-c2cc(=O)oc3cc(N4CCC(NCCc5ccccc5)CC4)ccc23)ccc1C(F)(F)F

System: not listed separately
Experiment: Hemolytic activity against rabbit erythrocytes assessed as hemolysis at 100 uM measured after 1 hr
Type: ADME, cell-based, Oryctolagus cuniculus, Erythrocyte
Conditions: read-out: Activity
Summary of the method: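 Rabbit erythrocytes pelleted at 3000 rpm for 10 min, washed twice and resuspended in PBS. Mixed 1:1 with 200 μM compound solution in PBS, 1 h at 37 °C. PBS served as 0% and 1% Triton X-100 as 100% hemolysis. After centrifugation, supernatant hemoglobin read at 540 nm; % hemolysis calculated relative to the Triton and PBS controls.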

Compound | hemolysis at 1 h, 100 µM [%]
NS(=O)(=O)OC[C@@H]1C[C@@H](n2ccc3c(N[C@@H]4CCc5ccccc54)ncnc32)C[C@@H]1O | 5.8
O=c1cc(C#Cc2cccnc2)c2ccc(N3CCC(NCCc4ccccc4)CC3)cc2o1 | < 10
O=c1cc(C#Cc2cccc(Cl)c2)c2ccc(N3CCC(NCCc4ccccc4)CC3)cc2o1 | < 10

System: not listed separately
Experiment: Antiproliferative activity against HEK293T cells after 48 hrs by CCK8 assay
Type: cell-based, HEK-293T
Conditions: human, read-out: LC50

Compound | CC50 at 48 h [µM]
NS(=O)(=O)OC[C@@H]1C[C@@H](n2ccc3c(N[C@@H]4CCc5ccccc54)ncnc32)C[C@@H]1O | 6.17
CC(C)C[C@H](NC(=O)[C@H](Cc1ccccc1)NC(=O)c1cnccn1)B(O)O [BORTEZOMIB] | 0.016

System: not listed separately
Experiment: Antiproliferative activity against HUVEC after 48 hrs by CCK8 assay
Type: cell-based
Conditions: human, read-out: LC50

Compound | CC50 at 48 h [µM]
NS(=O)(=O)OC[C@@H]1C[C@@H](n2ccc3c(N[C@@H]4CCc5ccccc54)ncnc32)C[C@@H]1O | 4.79
CC(C)C[C@H](NC(=O)[C@H](Cc1ccccc1)NC(=O)c1cnccn1)B(O)O [BORTEZOMIB] | 0.018

System: not listed separately
Experiment: Antiproliferative activity against human LO2 cells after 48 hrs by CCK8 assay
Type: cell-based, L02
Conditions: read-out: LC50

Compound | CC50 at 48 h [µM]
NS(=O)(=O)OC[C@@H]1C[C@@H](n2ccc3c(N[C@@H]4CCc5ccccc54)ncnc32)C[C@@H]1O | 9.01
CC(C)C[C@H](NC(=O)[C@H](Cc1ccccc1)NC(=O)c1cnccn1)B(O)O [BORTEZOMIB] | 0.398

Molecular target: T1, NEDD8 activating enzyme (Homo sapiens) (UniProt Q8TBC4+Q13564)
Experiment: Inhibition of NAE in human AGS cells assessed as reduction in Uba3-NEDD8 conjugation level at 10 to 90 uM after 24 hrs by Western blot analysis
Type: cell-based
Conditions: not given

Compound | inhibition
O=c1cc(-c2cnc(O)nc2O)c2ccc(N3CCC(NCCc4ccccc4)CC3)cc2o1 | inactive

Molecular target: T1, NEDD8 activating enzyme (Homo sapiens)
Experiment: Inhibition of NAE in human AGS cells assessed as reduction in Ubc12-NEDD8 conjugation level at 10 to 90 uM after 24 hrs by Western blot analysis
Type: cell-based
Conditions: not given

Compound | inhibition
O=c1cc(-c2cnc(O)nc2O)c2ccc(N3CCC(NCCc4ccccc4)CC3)cc2o1 | inactive

Molecular target: T1, NEDD8 activating enzyme (Homo sapiens)
Experiment: Inhibition of NAE in human AGS cells assessed as reduction in Cullins-NEDD8 conjugation level at 10 to 90 uM after 24 hrs by Western blot analysis
Type: cell-based
Conditions: not given

Compound | inhibition
O=c1cc(-c2cnc(O)nc2O)c2ccc(N3CCC(NCCc4ccccc4)CC3)cc2o1 | inactive

Molecular target: T1, NEDD8 activating enzyme (Homo sapiens)
Experiment: Inhibition of NAE-mediated CRL neddylation in human AGS cells assessed as increase in CDT1 level after 24 hrs by Western blot analysis
Type: cell-based
Conditions: not given
Summary of the method: (§2)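 AGS cells given 2, 4, 6, 8 or 10 μM compound or 0.1% DMSO for 24 h, washed in ice-cold PBS and lysed in RIPA on ice. Equal protein loads run by SDS-PAGE: non-reducing for NEDD8/SUMO/Ub conjugates, reducing for p27, NRF2, CDT1 and cleaved caspase-3. Blotted to PVDF with primary antibody overnight at 4 °C and HRP secondary, ECL detection, densitometry. Three repeats.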

Compound | inhibition
O=c1cc(-c2cnc(O)nc2O)c2ccc(N3CCC(NCCc4ccccc4)CC3)cc2o1 | inactive

Molecular target: T1, NEDD8 activating enzyme (Homo sapiens)
Experiment: Inhibition of NAE-mediated CRL neddylation in human AGS cells assessed as increase in p27 level after 24 hrs by Western blot analysis
Type: cell-based
Conditions: not given
Summary of the method: as §2

Compound | inhibition
O=c1cc(-c2cnc(O)nc2O)c2ccc(N3CCC(NCCc4ccccc4)CC3)cc2o1 | inactive

Molecular target: T1, NEDD8 activating enzyme (Homo sapiens)
Experiment: Inhibition of NAE-mediated CRL neddylation in human AGS cells assessed as increase in NRF2 level after 24 hrs by Western blot analysis
Type: cell-based
Conditions: not given
Summary of the method: as §2

Compound | inhibition
O=c1cc(-c2cnc(O)nc2O)c2ccc(N3CCC(NCCc4ccccc4)CC3)cc2o1 | inactive
